# NR2E3 ag-1 – agonists of human NR2E3 nuclear receptor; Q9Y5X4; inhibition of corepressor binding, % at 3.98 µM; AID 602229; CHO-S Gal4-NCOR/VP16-NR2E3 two-hybrid, luciferase; 360,000 compounds, 0.35% hits;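 active = inhibition above the mean of all tested compounds plus 3 SD, cut at about 70% in these data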;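 also: 0% = DMSO with NR2E3 transfected cells and 100% = cells lacking NR2E3 construct; higher means lower luciferase signal from less NR2E3 corepressor binding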
# PG9 Ab binder – small molecules binding HIV-1 gp120 antibody PG9; TR-FRET gp120-PG9 antibody binding; inhibition, % at 6.7 µM; 360,000 compounds, 0.43% hits; AID 624416; in the data active = inhibition above about 8.5%
# NR2E3 ag-2 – agonists of human nuclear receptor NR2E3; 320,000 compounds, 0.12% hits; inhibition of corepressor binding, % at 4.78 µM; GST-NR2E3/biotin-RetCOR TR-FRET, 1536-well; Q9Y5X4;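 active = percent inhibition above the cutoff of mean plus 3 SD of all tested compounds, set per screening campaign, cut at about 20% in these data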;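 also: 0% = DMSO wells and 100% = biotin wells as full block of FRET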
#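 Assay system: NR2E3–RetCOR corepressor complex. Quantity: 1.35 nM GST-NR2E3. Buffer or medium: pH 7.5 Tris-based buffer. Reagent: biotinylated RetCOR corepressor at 7 nM final. Schedule: 5 h at 4 °C. Detection: TR-FRET, emission read at 617 and 671 nm. Replicates: one well per compound, singlicate testing.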
# Rev-erbA mod – Rev-erb alpha (human) modulation; Rev-erbα–FITC-DNA binding, fluorescence polarization, 90 min; activity, % at 10 µM; 370,000 compounds, 0.79% hits; AID 1259318; P20393;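 active = activity above about 14%, limit read from the data; passing the limit was not always enough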;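 also: 0% = DMSO wells with 35 nM protein and 100% = DMSO wells with 750 nM protein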
# Neddyl block – cullin neddylation inhibition; TR-FRET cullin neddylation, biochemical; calls only at 25 µM; 360,000 compounds, 0.58% hits; AID 651699; in the data active = inhibition above about 36%
# Target sequence (P61081 whole entry, looked up): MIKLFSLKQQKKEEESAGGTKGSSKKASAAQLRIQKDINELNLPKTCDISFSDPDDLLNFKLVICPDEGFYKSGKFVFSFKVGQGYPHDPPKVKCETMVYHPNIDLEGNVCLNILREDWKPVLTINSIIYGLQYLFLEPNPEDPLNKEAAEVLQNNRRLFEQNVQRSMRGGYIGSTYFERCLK
# Target sequence (Q13564 whole entry, looked up): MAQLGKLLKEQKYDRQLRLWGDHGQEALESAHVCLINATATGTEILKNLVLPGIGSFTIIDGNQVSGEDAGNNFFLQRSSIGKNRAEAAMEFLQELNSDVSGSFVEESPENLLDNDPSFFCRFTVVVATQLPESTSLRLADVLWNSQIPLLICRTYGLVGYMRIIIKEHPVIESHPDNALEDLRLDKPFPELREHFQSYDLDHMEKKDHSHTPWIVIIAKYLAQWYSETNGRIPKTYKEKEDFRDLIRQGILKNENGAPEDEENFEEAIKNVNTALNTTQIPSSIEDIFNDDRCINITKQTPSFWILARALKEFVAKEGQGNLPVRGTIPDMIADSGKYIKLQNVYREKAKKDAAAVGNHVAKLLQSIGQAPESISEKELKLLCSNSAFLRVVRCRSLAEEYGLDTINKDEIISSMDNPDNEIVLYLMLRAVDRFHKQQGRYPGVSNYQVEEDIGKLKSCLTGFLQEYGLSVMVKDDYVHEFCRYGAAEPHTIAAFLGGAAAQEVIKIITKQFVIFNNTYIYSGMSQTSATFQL
# NR2E3 ag confirm – confirmation of human NR2E3 agonists | shares compounds with NR2E3 ag-1 | CHO-S mammalian two-hybrid NR2E3-NCOR, luciferase luminescence | inhibition, % at 3.98 µM | 2,300 compounds, 51% hits;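 active = average inhibition above a cutoff equal to the mean inhibition of all tested compounds plus one SD, cut at about 70% in these data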;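 also: 0% = DMSO in NR2E3 cells and 100% = DMSO in cells lacking NR2E3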
# GAL4-VP16 luc – reduces GAL4-VP16 reporter signal in NR2E3 counterscreen; shares compounds with NR2E3 ag-1; CHO-S GAL4-VP16 luciferase reporter, luminescence; inhibition, % at 3.98 µM; 2,300 compounds, 29% hits;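 active = mean inhibition above a cutoff equal to the average over all tested compounds plus one standard deviation, cut at about 70% in these data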;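 also: luciferase from a UAS reporter driven by GAL4-VP16 transactivation; 0% = DMSO with VP16-transfected cells and 100% = DMSO with cells lacking VP16; higher means less reporter light so more repression of VP16 activity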
# An asterisk follows results filed as active; i = inactive; . = not tested or not shown. Shown are actives, neighbours in structure and some others; about 2% of the full set was active somewhere.
SMILES,NR2E3 ag-1,PG9 Ab binder,NR2E3 ag-2,Rev-erbA mod,Neddyl block,NR2E3 ag confirm,GAL4-VP16 luc
O=C1c2ccc3c4c(ccc(c24)C(=O)N1c1ccc2ccccc2c1)CC3,-43.9,-2.7,-0.9,11.4,i,.,.
CCCN(CCC)S(=O)(=O)c1ccc(C(=O)Nc2nnc(CSC)o2)cc1,56.0,-0.2,-1.7,-2.3,i,53.1,23.0
COc1cccc(-c2cc(C(=O)NC3CCCC3)c3ccccc3n2)c1,-47.6,-0.5,1.5,3.6,i,.,.
Cc1c(C(C)C)c(=O)n(-c2ccc(S(=O)(=O)N3CCOCC3)cc2)n1C,10.9,-2.0,-0.1,-1.5,i,.,.
COc1cccc2sc3ccc(C#CC4(O)CCCCC4)cc3c(=O)c12,-59.9,1.0,-0.6,-0.3,i,.,.
COc1ccc(N2C(=O)c3cc4ccccc4cc3C2=O)cc1,-16.8,-1.2,0.7,10.9,i,.,.
O=C(Nc1nnc(-c2cccs2)o1)c1cc(-c2ccccc2)nc2ccccc12,71.0*,-1.3,-0.1,-0.3,i,98.8*,12.7
Cc1ccc(NC(=O)Cc2nn(C)c(=O)c3ccccc23)cc1F,54.4,-2.5,3.6,5.3,i,90.2*,75.0*
O=C1N[C@H](Cc2ccccc2)COC(=O)[C@H](Cc2ccc(F)cc2)C/C=C\C[C@H]1CC(=O)N(CCO)Cc1ccccc1,62.3,-0.3,.,2.1,i,63.3,15.6
CCN(CC)c1ncnc2c1ncn2[C@H]1CN(C2CCCC2)C[C@@H](CO)O1,-2.3,0.9,.,-2.9,i,.,.
CC(C)Cn1c(N)c(C(=O)COC(=O)c2ccc3c(c2)OCCO3)c(=O)n(C)c1=O,18.2,-1.8,1.5,0.2,i,.,.
CCC1(OC(=O)CN(C)C)C(=O)OCc2c1cc1n(c2=O)Cc2cc3c(N)cccc3nc2-1 (centres undefined),66.4,.,.,.,i,83.8*,25.8
O=C1c2ccccc2C(=O)N1c1ncc(Cc2ccc(Cl)cc2)s1,-11.0,-3.0,3.8,0.8,i,.,.
COc1cc(CCc2ccccc2)c(C(=O)O)c(O)c1CC=C(C)C,84.9*,-0.1,.,-7.6,i,99.2*,78.4*
CCCCC(=O)O[C@]1(C(=O)CO)CCC2C3CCC4=CC(=O)CC[C@]4(C)C3[C@@H](O)C[C@@]21C (some centres undefined),.,.,.,0.2,.,.,.
COc1cc(N(C)C)ccc1C=c1c2ccccc2n2c1cc(-c1ccccc1)[n+]2C,87.0*,-16.8,.,-12.4,i,90.9*,65.0
CNC(=O)/C(C#N)=C/c1cn(CC(=O)OC)c2ccccc12,13.8,-1.7,0.4,0.5,i,.,.
Cc1ccc(OCc2cc(C(=O)N(C)Cc3cnn(-c4ccccc4C)c3)no2)cn1,79.5*,0.1,1.0,-4.1,i,55.8,48.8
N#Cc1cc2c(nc1SCc1cccnc1)CCC2,-11.1,-4.5,5.2,-0.8,i,.,.
C=CC[n+]1c(-c2ccc(Cl)cc2Cl)csc1Nc1ccc(NC(C)=O)cc1,68.2,-1.0,-2.8,4.0,i,73.2*,56.4
COc1ccc(S[C@]2(C(=O)N3CCOCC3)CC(=O)N(c3ccc(OC)cc3)[C@@H]2c2ccc(OC)cc2)cc1,.,.,.,6.2,.,.,.
C#C[C@]1(O)CCC2C3CCc4cc(OC5CCCC5)ccc4C3CC[C@@]21C (some centres undefined),.,.,.,2.6,.,.,.
C[C@H]1CNC(=O)c2c(C(=O)NC3CCN(C(=O)OC(C)(C)C)CC3)ncn21,6.0,-2.1,.,4.0,i,.,.
Cc1ccc(OCC(=O)c2cc(C)n(-c3ccccc3)c2C)c([N+](=O)[O-])n1,73.4*,0.9,-1.9,4.6,i,61.1,66.7
C=CCn1c(C)cc(C(=O)CSc2nc3ccccc3[nH]2)c1C,64.3,4.2,-1.7,-6.5,i,33.3,-35.9
SMILES,NR2E3 ag-1,PG9 Ab binder,NR2E3 ag-2,Rev-erbA mod,Neddyl block,NR2E3 ag confirm,GAL4-VP16 luc
COc1ccc(C[C@@H]2OC3(C=CC(=O)C=C3)O[C@H]2Cc2ccc(OC)cc2)cc1,96.6*,.,.,.,i,96.4*,53.8
O=C(O)CSCC(=O)Nc1ccc(C2CCCCC2)cc1,71.9*,-0.4,1.0,3.2,i,61.3,69.7
CC(C)Cn1c(N)c(C(=O)CSc2ccc3c(c2)OCCO3)c(=O)n(C)c1=O,59.4,1.8,-4.7,-1.8,i,92.2*,85.0*
CC(=O)N1c2ccc(S(=O)(=O)N3CCC(C(=O)N4CCN(c5cccc(C(F)(F)F)c5)CC4)CC3)cc2CC1C (centres undefined),99.2*,-1.5,-1.2,5.7,i,88.6*,75.8*
CCOC(=O)c1ccc(NS(=O)(=O)c2cc3c4c(c2)CCN4C(=O)CC3)cc1,62.7,0.3,-1.6,7.0,i,22.0,28.2
CC1CC(C)C(=NNC(N)=O)C(C(O)CC2CCC(=O)NC2=O)C1 (centres undefined),101.6*,2.6,.,-1.0,i,84.7*,35.0
Cc1ccc(Cn2cc(S(=O)(=O)c3ccc(C(C)C)cc3)c(=O)c3cc4c(cc32)OCO4)cc1,-16.1,0.2,-0.5,23.1,i,.,.
O=C1NN(c2ccccc2)C(=O)/C1=C/c1ccc(-c2ccc(Cl)c(C(=O)O)c2)o1,-41.9,-6.9,.,-10.7,i,.,.
CC(C)c1ccc(S(=O)(=O)c2nnn3c2nc(NCC2CCCO2)c2ccccc23)cc1 (centres undefined),10.5,.,-2.6,.,i,.,.
Cc1ccc(N2CC(C(=O)Nc3ccc(S(=O)(=O)Nc4ncccn4)cc3)CC2=O)cc1C (centres undefined),-26.0,-0.3,-2.1,4.4,i,.,.
COc1ccc(NS(=O)(=O)c2ccc(-n3cnnn3)cc2)cc1OC,61.4,-4.2,-2.0,6.7,i,-4.7,4.9
CCOC(=O)[C@@]12CCCC3=C1N(CCC3)C(=O)[C@H]2CC(=O)NCC1CCCCC1,.,.,.,-4.4,.,.,.
COc1ccc(S(=O)(=O)Nc2ccc(CC#N)cc2)cc1,-5.4,-1.3,1.4,4.2,i,.,.
Cc1cc(OCC(=O)NCc2cccnc2)c2c(C)c(C)c(=O)oc2c1,-9.7,0.3,1.4,-4.8,.,.,.
Cc1cccc(N2C(N)=C(C#N)C(C#N)(C#N)C2c2ccccc2)c1 (centres undefined),-13.4,-2.5,-1.3,6.7,.,.,.
CCCCC(=O)Nc1nc(C)c(C(C)=O)s1,-13.2,-1.1,-4.6,-0.4,i,.,.
Cc1ccc(/C=C2\CCOC2=O)cc1,-37.9,0.7,0.8,-7.1,i,.,.
CCOc1cc(/C=C/c2cc(C(F)(F)F)[nH]c(=O)n2)ccc1O,16.2,-8.6,2.1,-2.0,i,.,.
Cn1nc(C(C)(C)C)cc1C(=O)NCc1cc(F)cc2c1OCOC2,77.6*,0.5,-0.8,-1.9,i,95.3*,77.0*

# Source: PubChem
